The text below walks through data of PMC10170627 (RSC Chemical Biology, 2023).

A word on the IC50: it is the concentration that inhibits the measured activity by half.

In assay [1] the test system is E. coli BL21(DE3). The experiment in a line: Bacteria growth inhibition. In kind it is cell-based, Escherichia coli. Conditions: 0-100 μM, 16 h. The method in brief: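 MIC taken as the lowest test compound concentration at which no bacterial growth was observed.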
Assay [2] has as its system NCI 60-cell line panel. The experiment in a line: NCI 60-cell line panel COMPARE analysis. In kind it is cell-based. Particulars: five-dose data, Standard Agents GI50 library; 48 h.
The test system of assay [3] is DU145 spheroids. The experiment in a line: Cytotoxicity in DU145 spheroids. In kind it is cell-based. Particulars: read-out: IC50 (St. dev.) DU145 spheroids; 72 h; triplicate.
Assay [4] relates to E. coli BL21(DE3). The experiment in a line: Bacterial cytological profiling. In kind it is cell-based, Escherichia coli.
Assay [5] deals with HeLa parental and XPA knockout cells. The experiment in a line: HeLa parental and XPA knockout cytotoxicity. The format is cell-based. Particulars: 72 h.
The test system of assay [6] is HL-60. Particulars: read-out: IC50 (St. dev.) HL-60; ref prior work (footnote d); cited from earlier work.
In assay [7] the test system is NPM1. The assay can be described thus: Nucleophosmin. In kind it is cell-based, human. Particulars: A549; 24 h; 5 nM actinomycin D, 5 μM cisplatin, 5 μM compound 1.
In assay [8] the test system is HEL299. The experiment in a line: Cell cytotoxicity. In kind it is cell-based. Particulars: read-out: IC50 (St. dev.) HEL299; 72 h; triplicate. The method in brief: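 Healthy lung fibroblasts were treated with each test compound. IC50 is the average of triplicate measurements, reported with standard deviation. Selectivity index is the HEL299 IC50 divided by the A549 IC50.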

Assay [9] has as its target E. coli DNA gyrase (Escherichia coli, UniProt P0AES4+P0AES6). The assay can be described thus: Inhibition of DNA gyrase activity. In kind it is biochemical. Particulars: positive control.

Starred links: 1 amine or outer side, 2 acyl side, 3 side chain; linkers in the order of their positions; H or OH if unused. Positions of bridges follow the written chain, without caps; N, C: chain ends. Non-standard residues stand in square brackets, D forms with d. Residues, ends and D or L forms follow the SMILES beside them. Chains are numbered I, II in the order given. Actinocin(9to1) = Cc1c2oc3c(C)ccc(C(=O)[*:1])c3nc-2c(C(=O)[*:2])c(N)c1=O; NMeV = CN[C@H](C(=O)O)C(C)C; Sar = CNCC(=O)O

Chain of E. coli DNA gyrase (P0AES4 whole entry, one chain of several): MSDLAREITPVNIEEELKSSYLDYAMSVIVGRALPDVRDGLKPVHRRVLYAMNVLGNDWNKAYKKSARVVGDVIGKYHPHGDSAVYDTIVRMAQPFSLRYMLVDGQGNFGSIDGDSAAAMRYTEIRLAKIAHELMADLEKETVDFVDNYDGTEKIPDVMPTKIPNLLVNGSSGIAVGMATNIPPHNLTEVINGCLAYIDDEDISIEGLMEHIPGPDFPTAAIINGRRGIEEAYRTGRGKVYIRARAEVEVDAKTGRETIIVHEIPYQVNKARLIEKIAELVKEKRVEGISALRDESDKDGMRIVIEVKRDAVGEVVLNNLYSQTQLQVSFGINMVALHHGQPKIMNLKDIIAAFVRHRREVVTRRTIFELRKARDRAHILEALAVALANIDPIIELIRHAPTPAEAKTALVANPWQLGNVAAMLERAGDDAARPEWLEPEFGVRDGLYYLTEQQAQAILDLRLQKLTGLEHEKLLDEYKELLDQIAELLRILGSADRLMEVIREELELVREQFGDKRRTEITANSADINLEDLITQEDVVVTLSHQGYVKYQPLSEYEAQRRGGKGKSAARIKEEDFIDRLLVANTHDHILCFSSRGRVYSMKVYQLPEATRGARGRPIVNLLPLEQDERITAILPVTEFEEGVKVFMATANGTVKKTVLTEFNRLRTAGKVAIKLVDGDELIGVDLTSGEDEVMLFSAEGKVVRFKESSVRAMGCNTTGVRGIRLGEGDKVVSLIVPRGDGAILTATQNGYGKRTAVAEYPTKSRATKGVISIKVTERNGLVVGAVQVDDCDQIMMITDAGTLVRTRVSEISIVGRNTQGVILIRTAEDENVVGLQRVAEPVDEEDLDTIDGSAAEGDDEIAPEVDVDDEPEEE

On to `CN(C)[C@@H]1C(O)=C(C(N)=O)C(=O)[C@@]2(O)C(O)=C3C(=O)c4c(O)cccc4[C@@](C)(O)[C@H]3C[C@@H]12` [tetracycline], for which the bacterial growth inhibition result in [1] was “inhibited bacterial growth”.
`N.N.[Cl][Pt][Cl]` [Cisplatin]: in assay [1], the bacterial growth inhibition result was “inhibited bacterial growth”. In addition, in [2], the “COMPARE correlation (Pearson correlation coefficient) to compound 2” value (“COMPARE correlation” for short) was −0.16. Besides, the values for the half-inhibitory concentration (IC50) in [3], in [6] and in assay [8] were 5.28 µM, 3.1 µM and 3.05 µM, respectively. For the same compound, the average filament length in assay [4] (E. coli treated at the MIC, 24 h) is 53 μm. Also, in assay [5], the “sensitization of XPA knockout versus parental HeLa” value came out at 4 fold. For the same compound, in assay [7], the NPM1 distribution phenotype result is recorded as “Smaller changes in NPM1 distribution”.
Turning to `CO[C@H]1/C=C/O[C@@]2(C)Oc3c(C)c(O)c4c(O)c(c(/C=N/N5CCN(C)CC5)c(O)c4c3C2=O)NC(=O)/C(C)=C\C=C\[C@H](C)[C@H](O)[C@@H](C)[C@@H](O)[C@@H](C)[C@H](OC(C)=O)[C@@H]1C` [rifampicin], the bacterial growth inhibition entry in [1] is listed as “inhibited bacterial growth”.
On to `CO[C@@H]1[C@H](O)C[C@@H](O[C@@H]2C[C@H](Oc3cc4cc5c(c(O)c4c(O)c3C)C(=O)[C@@H](O[C@H]3C[C@@H](O[C@H]4C[C@@H](O[C@H]6C[C@](C)(O)[C@@H](OC(C)=O)[C@H](C)O6)[C@H](O)[C@@H](C)O4)[C@H](O)[C@@H](C)O3)[C@H]([C@H](OC)C(=O)[C@@H](O)[C@@H](C)O)C5)O[C@H](C)[C@@H]2OC(C)=O)O[C@@H]1C` [Chromomycin A3], for which, in assay [2], the “COMPARE correlation” value is given as 0.85.
Turning to `Cc1c2oc3c(C)ccc(C(=O)N[C@@H]4C(=O)N[C@H](C(C)C)C(=O)N5CCC[C@H]5C(=O)N(C)CC(=O)N(C)[C@@H](C(C)C)C(=O)O[C@@H]4C)c3nc-2c(C(=O)N[C@@H]2C(=O)N[C@H](C(C)C)C(=O)N3CCC[C@H]3C(=O)N(C)CC(=O)N(C)[C@@H](C(C)C)C(=O)O[C@@H]2C)c(N)c1=O` [Actinomycin D] (I: T[dV]P[Sar][NMeV] / II: T[dV]P[Sar][NMeV]; ester I:1-I:C, II:1-II:C; linker I:N-II:N via Actinocin(9to1)), the “COMPARE correlation” value in assay [2] is given as 0.69. In assay [7], the NPM1 distribution phenotype entry is “delocalized NPM1 phenotype”.
For the compound `COc1cc([C@@H]2c3cc4c(cc3[C@@H](O[C@@H]3O[C@@H]5CO[C@@H](C)O[C@H]5[C@H](O)[C@H]3O)[C@H]3COC(=O)[C@H]23)OCO4)cc(OC)c1O` [Etoposide], in [2], the “COMPARE correlation” value was 0.39.
For `COc1cccc2c1C(=O)c1c(O)c3c(c(O)c1C2=O)C[C@@](O)(C(=O)CO)C[C@@H]3O[C@H]1C[C@H](N)[C@H](O)[C@H](C)O1` [Doxorubicin], in [2], the “COMPARE correlation” value amounted to 0.55.
Take `CC(=O)O[C@H]1C(=O)[C@@]2(C)[C@H]([C@H](OC(=O)c3ccccc3)[C@]3(O)C[C@H](OC(=O)[C@H](O)[C@@H](NC(=O)c4ccccc4)c4ccccc4)C(C)=C1C3(C)C)[C@]1(OC(C)=O)CO[C@@H]1C[C@@H]2O` [Paclitaxel]: the bacterial growth inhibition result in [1] is on record as “inhibited bacterial growth except for paclitaxel”. Moreover, the “COMPARE correlation” value in assay [2] was determined as 0.71. For the same compound, the filamentation result in [4] (E. coli) was “no filament formation”.
Turning to `N.N.O=C([O-])C1(C(=O)[O-])CCC1.[Pt+2]` [Carboplatin], the “COMPARE correlation” value in assay [2] came to 0.12.
For `CC[C@]1(O)C[C@@H]2CN(CCc3c([nH]c4ccccc34)[C@@](C(=O)OC)(c3cc4c(cc3OC)N(C)[C@H]3[C@@](O)(C(=O)OC)[C@H](OC(C)=O)[C@]5(CC)C=CCN6CC[C@]43[C@@H]65)C2)C1` [Vinblastine], in [2], the “COMPARE correlation” value came out at 0.64.
In the case of `O=C(O)c1cn(C2CC2)c2cc(N3CCNCC3)c(F)cc2c1=O` [Ciprofloxacin], in assay [9], the “concentration at which the supercoiled form was lost” value came out at 0.75 µM.
